Measurements reported in article PMC7667002 (Drug Design, Development and Therapy, 2020).
Each block holds one compound with its values, some of them ahead of it.

What was measured:
[1] = Stability of VEN and ODV in rat plasma under different storage conditions; format: in vitro ADME; settings: for Stability, Accuracy RE (%): n = 6
[2] = In vivo pharmacokinetic study of VEN and ODV in rats with or without vonoprazan; design: species or system Sprague-Dawley rats; settings: rat; for AUC(0-t) / AUC(0-inf) / CL/F / Cmax / MRT last / MRT inf / Tmax / Vd/F / half-life: male, Sprague-Dawley, plasma, po, 20 mg/kg, rat plasma, VEN 20 mg/kg oral; for CL/F: CLz/F; for MRT last: MRT(0-t); for MRT inf: MRT(0-∞); for Vd/F: Vz/F; for half-life: t1/2z
Enzyme kinetics = format: in vitro ADME; settings: rat, rat liver microsomes, pH 7.4
Summary of the method: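 Rat liver microsomes (1 mg/mL) were incubated in 100 mM potassium phosphate pH 7.4 with 10 mM NADPH and venlafaxine. After 5 min pre-incubation at 37°C, NADPH started a 30 min reaction, stopped with ice-cold acetonitrile containing diazepam internal standard. ODV formation was quantified by UPLC-MS/MS. Km came from nonlinear regression of velocity versus substrate concentration on duplicate or triplicate determinations.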

rat liver microsomes = test: Effect of vonoprazan on the metabolism of VEN; format: in vitro ADME; settings: RLMs
Summary of the method: (§1)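 Male Sprague–Dawley rat liver microsomes were prepared by differential centrifugation (9000 × g, then 105,000 × g). After 5 min pre-incubation at 37°C, NADPH started a 30 min reaction, stopped with ice-cold acetonitrile. ODV was measured by UPLC-MS/MS against a diazepam internal standard, in triplicate, and analysed by Lineweaver–Burk plots with slope and intercept replots.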

[3] = tested on: venlafaxine O-demethylation (ODV formation) in rat liver microsomes; no CYP named; test: Effect of vonoprazan on the metabolism of VEN; format: in vitro ADME; settings: rat, rat liver microsomes, pH 7.4, probe venlafaxine (VEN), 2-16 μM
Summary of the method: as §1

[4] = 4°C, 24h, high QC (VEN 300, ODV 60 ng·mL^−1)
[5] = 4°C, 24h, low QC (VEN 3, ODV 0.6 ng·mL^−1)
[6] = Room Temperature, 6h, high QC (VEN 300, ODV 60 ng·mL^−1)
[7] = Room Temperature, 6h, low QC (VEN 3, ODV 0.6 ng·mL^−1)
[8] = −80°C, 7 Days, high QC (VEN 300, ODV 60 ng·mL^−1)
[9] = −80°C, 7 Days, low QC (VEN 3, ODV 0.6 ng·mL^−1)
[10] = + vonoprazan 5 mg/kg oral, 7 days
[11] = + vonoprazan 20 mg/kg oral, 7 days
[12] = VEN 20 mg/kg oral + vonoprazan 5 mg/kg
[13] = VEN 20 mg/kg oral + vonoprazan 20 mg/kg

- Stability, Accuracy RE (%) [1, 4]: 108.96%
- Stability, Accuracy RE (%) [1, 5]: 112.11%
- Stability, Accuracy RE (%) [1, 6]: 109.57%
- Stability, Accuracy RE (%) [1, 7]: 107.58%
- Stability, Accuracy RE (%) [1, 8]: 106.85%
- Stability, Accuracy RE (%) [1, 9]: 105.72%
- AUC(0-t) [2, 10]: 221 ± 31.5 ng·h/mL
- AUC(0-t) [2, 11]: 469 ± 68.6 ng·h/mL
- AUC(0-t) ([2]; without vonoprazan (control)): 155 ± 36.6 ng·h/mL
- AUC(0-inf) [2, 10]: 225 ± 31.7 ng·h/mL
- AUC(0-inf) [2, 11]: 492 ± 79.8 ng·h/mL
- AUC(0-inf) ([2]; without vonoprazan (control)): 161 ± 43.5 ng·h/mL
- CL/F [2, 10]: 1510 mL/min/kg
- CL/F [2, 11]: 696 mL/min/kg
- CL/F ([2]; without vonoprazan (control)): 2200 mL/min/kg
- Cmax [2, 10]: 69.7 ± 30.1 ng/mL
- Cmax [2, 11]: 109 ± 13.4 ng/mL
- Cmax ([2]; without vonoprazan (control)): 58.1 ± 14.1 ng/mL
- MRT last [2, 10]: 3.08 ± 0.48 h
- MRT last [2, 11]: 3.92 ± 0.38 h
- MRT last ([2]; without vonoprazan (control)): 2.82 ± 0.55 h
- MRT inf [2, 10]: 3.28 ± 0.49 h
- MRT inf [2, 11]: 4.44 ± 0.52 h
- MRT inf ([2]; without vonoprazan (control)): 3.2 ± 1.16 h
- Tmax [2, 10]: 57 ± 22.2 min
- Tmax [2, 11]: 156 ± 33 min
- Tmax ([2]; without vonoprazan (control)): 45 ± 10.8 min
- Vd/F [2, 10]: 260 ± 41.5 L/kg
- Vd/F [2, 11]: 142 ± 30.4 L/kg
- Vd/F ([2]; without vonoprazan (control)): 374 ± 170 L/kg
- half-life [2, 10]: 121 ± 21.6 min
- half-life [2, 11]: 146 ± 45 min
- half-life ([2]; without vonoprazan (control)): 123 ± 63 min
- Increase of the metabolite (M. R.) compared with control group [2, 12]: 0.87 fold
- Decrease of CLz/F compared with control group [2, 13]: 68.33%
- Decrease of Vz/F compared with control group [2, 13]: 62.08%
- Elevation of Cmax compared with control group [2, 13]: 0.88 fold
- Elevation of Tmax compared with control group [2, 13]: 2.46 fold
- Increase of AUC(0-∞) compared with control group [2, 13]: 2.05 fold
- Increase of MRT(0-∞) compared with control group [2, 13]: 0.39 fold
- Increase of the metabolite (M. R.) compared with control group [2, 13]: 1.34 fold
Structure (SMILES): CN(C)CC(c1ccc(O)cc1)C1(O)CCCCC1 (stereo not shown) [ODV, O-desmethylvenlafaxine]

Structure (SMILES): COc1ccc(C(CN(C)C)C2(O)CCCCC2)cc1 (stereo not shown) [VEN, Venlafaxine]
- Stability, accuracy range over three QC levels and three storage conditions ([1]; 4°C 24 hours, room temperature 4 hours, −80°C 7 days): 99.68–111.18%
- Stability, Accuracy RE (%) [1, 4]: 106.95%
- Stability, Accuracy RE (%) [1, 5]: 108.99%
- Stability, Accuracy RE (%) [1, 6]: 102.08%
- Stability, Accuracy RE (%) [1, 7]: 102.90%
- Stability, Accuracy RE (%) [1, 8]: 105.33%
- Stability, Accuracy RE (%) [1, 9]: 99.68%
- AUC(0-t) [2, 10]: 689 ± 161 ng·h/mL
- AUC(0-t) [2, 11]: 1910 ng·h/mL
- AUC(0-t) ([2]; without vonoprazan (control)): 260 ± 102 ng·h/mL
- AUC(0-inf) [2, 10]: 694 ± 163 ng·h/mL
- AUC(0-inf) [2, 11]: 1920 ng·h/mL
- AUC(0-inf) ([2]; without vonoprazan (control)): 261 ± 101 ng·h/mL
- CL/F [2, 10]: 500 mL/min/kg
- CL/F [2, 11]: 192 mL/min/kg
- CL/F ([2]; without vonoprazan (control)): 1460 mL/min/kg
- Cmax [2, 10]: 261 ± 110 ng/mL
- Cmax [2, 11]: 525 ± 115 ng/mL
- Cmax ([2]; without vonoprazan (control)): 127 ± 41.5 ng/mL
- MRT last [2, 10]: 2.44 ± 0.3 h
- MRT last [2, 11]: 3.28 ± 0.52 h
- MRT last ([2]; without vonoprazan (control)): 2.09 ± 0.18 h
- MRT inf [2, 10]: 2.52 ± 0.43 h
- MRT inf [2, 11]: 3.36 ± 0.56 h
- MRT inf ([2]; without vonoprazan (control)): 2.12 ± 0.17 h
- Tmax [2, 10]: 57 ± 22.2 min
- Tmax [2, 11]: 156 ± 33 min
- Tmax ([2]; without vonoprazan (control)): 42 ± 12.6 min
- Vd/F [2, 10]: 62.1 ± 15.4 L/kg
- Vd/F [2, 11]: 19.9 ± 7.19 L/kg
- Vd/F ([2]; without vonoprazan (control)): 187 ± 130 L/kg
- half-life [2, 10]: 88.8 ± 27.6 min
- half-life [2, 11]: 76.8 ± 31.8 min
- half-life ([2]; without vonoprazan (control)): 83.4 ± 19.2 min
- Decrease of Clz/F compared with control group [2, 12]: 65.73%
- Increase of Cmax compared with control group [2, 12]: 1.05 fold
- Decrease of CLz/F compared with control group [2, 13]: 86.87%
- Decrease of Vz/F compared with control group [2, 13]: 89.35%
- Elevation of Cmax compared with control group [2, 13]: 3.12 fold
- Elevation of Tmax compared with control group [2, 13]: 2.71 fold
- Increase of AUC(0-∞) compared with control group [2, 13]: 6.37 fold
- Increase of MRT(0-∞) compared with control group [2, 13]: 0.58 fold
- Km at 30 min (Enzyme kinetics): 8.28 µM

- Ki’ (inhibition of VEN metabolism) (rat liver microsomes; mixed inhibition, Lineweaver-Burk): 11.29 µM
- Ki (rat liver microsomes; read-out: Ki (inhibition of VEN metabolism), mixed inhibition, Lineweaver-Burk): 23.1 µM
- IC50 at 30 min [3]: 5.54 µM
Structure (SMILES): CNCc1cc(-c2ccccc2F)n(S(=O)(=O)c2cccnc2)c1 [Vonoprazan]
- Inhibition mechanism on VEN metabolism (rat liver microsomes; competitive plus non-competitive): mixed inhibition
